Data set [1] is described as follows: melting temperature; fluorescence melt of hairpins on a sequencing array, two-state fit, raised by 9.35 °C to match UV melts. Particulars: sodium 0.088 M. In short, it runs like this: (§1)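 Two-state fits, bootstrapped, provided melting temperature and folding enthalpy from Cy3 fluorescence normalised to pre-quench Cy3 and to control constructs. Library hairpins with annealed Cy3 and quencher oligos were imaged on a sequenced MiSeq flow cell in 50 mM Na-HEPES pH 8.0, 25 mM NaCl, at 2.5 °C intervals up to 60 °C. Four replicates were combined with inverse-variance weighting. A 9.35 °C upward shift was applied to fitted temperatures to match UV melts.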

A short description of data set [2]: folding enthalpy; higher = less favourable; fluorescence melt of hairpins on a sequencing array, two-state fit. The following applies: sodium 0.088 M. The gist of the method:
as §1

As to GTTCGCGAAAGCGATAAC ((((((....)))..))), in data set [1], the Tm came to 32.7 °C. In data set [2], the folding enthalpy was -8.04 kcal/mol.
In the case of GTTCGCGAAAGCGCGAAC ((((((....)))..))), the Tm in data set [1] worked out at 65 °C. For the same sequence, in data set [2], the folding enthalpy was -27.4 kcal/mol.
Take GTTCGCGAAAGCGGGAAC ((((((....)))..))): in data set [1], the Tm is 40.7 °C. Moreover, the folding enthalpy in data set [2] was -11.8 kcal/mol.
Take GTTCGCGGAAACGTGAAC ((((.((....)).)))): the Tm in data set [1] turned out to be 56.8 °C. Also, in data set [2], the folding enthalpy was -37.7 kcal/mol.
Take GTTCGCGGAAACGTGGAC ((.(.((....)).).)): the Tm in data set [1] was 44.8 °C. In data set [2], the folding enthalpy is -26.9 kcal/mol.
Consider GTTCGGGGAAACCCGGAC ((.((((....)))).)), for which the Tm in data set [1] is 54.9 °C. Further, the folding enthalpy in data set [2] is -42.2 kcal/mol.
The corresponding values for GTTCGTGGAAACACAAAC (((.(((....))).))) are 34 °C and -22.1 kcal/mol.
GTTCTAGAAATAGAAC ((((((....)))))): in data set [1], the Tm came out at 41.1 °C. In data set [2], the folding enthalpy was -28.4 kcal/mol.
Consider GTTCTAGGAAACCAGAAC (((((.(....).))))), for which the Tm in data set [1] came out at 35.6 °C. Also, the folding enthalpy in data set [2] is -26.6 kcal/mol.
For the sequence GTTCTCGAAAGAGAAAAC ((((((....)))..))), the Tm in data set [1] is 32.6 °C. Besides, in data set [2], the folding enthalpy was -14 kcal/mol.
As to GTTCTCGAAAGAGACAAC ((((((....)))..))), the Tm in data set [1] came out at 30.6 °C. Besides, in data set [2], the folding enthalpy is -11.6 kcal/mol.
As to GTTCTCGAAAGAGTAAAC ((((((....)))..))), in data set [1], the Tm amounted to 27.9 °C. Moreover, in data set [2], the folding enthalpy was -12.5 kcal/mol.
Regarding GTTCTCGGAAACGAGGAC ((.((((....)))).)), in data set [1], the Tm came to 52 °C. Also, in data set [2], the folding enthalpy was -28.7 kcal/mol.
As for GTTCTGACGAAAGTCAAC (((..(((....)))))), the Tm in data set [1] came to 25.2 °C. For the same sequence, in data set [2], the folding enthalpy is -8.85 kcal/mol.
Consider GTTCTGCGAAAGCAAAC (((.(((....)))))), for which the Tm in data set [1] was determined as 36.9 °C. The folding enthalpy in data set [2] was -13.5 kcal/mol.
For the sequence GTTCTGGAAACAGAAC ((((((....)))))), the Tm in data set [1] is 53.4 °C. Also, the folding enthalpy in data set [2] was -37.2 kcal/mol.
For GTTCTGGGAAACTAGGAC ((.((.(....).)).)), the Tm in data set [1] is 28.8 °C. Moreover, the folding enthalpy in data set [2] is -9.14 kcal/mol.
Take GTTCTGTCGAAAGACAAC (((..(((....)))))): the Tm in data set [1] was 23.8 °C. For the same sequence, in data set [2], the folding enthalpy was -9.57 kcal/mol.
For GTTCTTCGAAAGAACAAC (((.(((....))).))), the Tm in data set [1] turned out to be 32 °C. Moreover, the folding enthalpy in data set [2] is -14.9 kcal/mol.
Turning to GTTCTTGGAAACAAGAAC (((((((....))))))), the Tm in data set [1] was found to be 55.5 °C. Moreover, the folding enthalpy in data set [2] was -41.7 kcal/mol.
For the sequence GTTGAAGAAATTCAAC ((((((....)))))), in data set [1], the Tm stood at 45.8 °C. For the same sequence, the folding enthalpy in data set [2] is -27.1 kcal/mol.
Turning to GTTGAAGGAAACCTCAAC (((((.(....).))))), in data set [1], the Tm amounted to 36 °C. The folding enthalpy in data set [2] was -31 kcal/mol.
Consider GTTGACCCGAAAGGGAAC (((..(((....)))))), for which the Tm in data set [1] stood at 37.8 °C. Besides, in data set [2], the folding enthalpy was -14.3 kcal/mol.
The corresponding values for GTTGACCGAAAGGTAAAC (((.(((....))).))) are 48.7 °C and -30.7 kcal/mol.
On the same counts, the results for GTTGACCGAAAGGTTAAC (((.(((....))).))) are 53.1 °C and -33.7 kcal/mol.
On the same counts, the results for GTTGACGAAAGTCCAAAC ((((((....)))..))) are 24.3 °C and -9.18 kcal/mol.
For GTTGAGCGAAAGCTGAAC (((.(((....))).))), the Tm in data set [1] worked out at 46.2 °C. Also, the folding enthalpy in data set [2] was -23.9 kcal/mol.
In the case of GTTGAGCGAAAGCTTAAC (((.(((....))).))), the Tm in data set [1] turned out to be 52.4 °C. In addition, the folding enthalpy in data set [2] was -26.4 kcal/mol.
On to GTTGAGGAAACTCAAC ((((((....)))))), for which, in data set [1], the Tm was found to be 53.4 °C. Besides, in data set [2], the folding enthalpy is -32.2 kcal/mol.
As to GTTGAGGCGAAAGCCAAC (((..(((....)))))), in data set [1], the Tm was found to be 40.7 °C. In addition, the folding enthalpy in data set [2] was -14.6 kcal/mol.
As to GTTGAGGGAAACCTCGAC ((.((((....)))).)), the Tm in data set [1] is 49.8 °C. Also, in data set [2], the folding enthalpy is -29.5 kcal/mol.
On to GTTGATACGAAAGTAAAC (((..(((....)))))), for which the Tm in data set [1] was 25.8 °C. In addition, in data set [2], the folding enthalpy is -8.92 kcal/mol.
On to GTTGATCGAAAGATAAAC (((.(((....))).))), for which the Tm in data set [1] was 40 °C. Also, the folding enthalpy in data set [2] was -25.1 kcal/mol.
For GTTGATGGAAACATTGAC ((..(((....)))..)), in data set [1], the Tm turned out to be 29.5 °C. For the same sequence, in data set [2], the folding enthalpy is -13.7 kcal/mol.
The corresponding values for GTTGATGGAAACGTCAAC (((((.(....).))))) are 47.1 °C and -42.9 kcal/mol.
On to GTTGCAGGAAACTGTAGC (.(.(((....))).).), for which the Tm in data set [1] is 32.6 °C. In data set [2], the folding enthalpy is -19.9 kcal/mol.
On the same counts, the results for GTTGCCCCGAAAGGGAAC (((..(((....)))))) are 39.2 °C and -14.2 kcal/mol.

(Values after the array DNA melting data of Ke et al. (doi:10.1101/2024.01.08.574731).)
